How the values were obtained:
[1] = Plasma concentration in CE-2 chow diet-fed golden Syrian hamster at 100 mg/kg, po after 0.5 hrs by HPLC-LC-MS/MS method; format: ADME, organism-based, Mesocricetus auratus
Method in brief: (§1)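 Hamsters on chow diet received a single oral dose of 100 mg/kg. Heparin plasma was drawn from a forearm vein at 0.5, 1, 2, 3, 4, 6, 8, 10 and 24 h after dosing. Concentrations of parent drug and its carboxylic acid metabolite were measured in plasma.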

[2] = Plasma concentration in CE-2 chow diet-fed golden Syrian hamster at 100 mg/kg, po after 2 hrs by HPLC-LC-MS/MS method; format: ADME, organism-based, Mesocricetus auratus; method in brief: as §1
[3] = Plasma concentration in CE-2 chow diet-fed golden Syrian hamster at 100 mg/kg, po after 3 hrs by HPLC-LC-MS/MS method; format: ADME, organism-based, Mesocricetus auratus; method in brief: as §1
Syrian golden hamster = experiment: Drug metabolism in CE-2 chow diet-fed golden Syrian hamster assessed as 4-(4-(1,1,1,3,3,3-Hexafluoro-2-hydroxypropan-2-yl)-2,6-di-n-propylphenoxy)-butanoic acid formation at 100 mg/kg, po after 0.5 to 24 hrs by HPLC-LC-MS/MS method; format: ADME, organism-based, Mesocricetus auratus; details: in vivo; method in brief: as §1
Hamster [4] = experiment: Increase in ABCA1 gene expression in Bio F1B hamster peripheral blood at 10 mg/kg, po; format: functional, Cricetinae
Hamster [5] = experiment: Increase in ABCG5 gene expression in Bio F1B hamster intestine at 10 mg/kg, po; format: functional, Cricetinae
Hamster [6] = experiment: Increase in ABCG8 gene expression in Bio F1B hamster intestine at 10 mg/kg, po; format: functional, Cricetinae
Hamster [7] = experiment: Increase in ABCG8 gene expression in Bio F1B hamster intestine at 100 mg/kg, po; format: functional, Cricetinae
Method in brief: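 Bio F1B hamsters were fed a high-fat, high-cholesterol diet and dosed orally. Gene expression was measured in intestine (ABCA1, ABCG5, ABCG8) and in peripheral blood (ABCA1).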

Hamster [8] = experiment: Hypolipidemic effect in Bio F1B hamster fed with high fat and cholesterol diet assessed as total cholesterol level at 10 mg/kg, po relative to control; format: functional, Cricetinae
Hamster [9] = experiment: Hypolipidemic effect in Bio F1B hamster fed with high fat and cholesterol diet assessed as HDL-cholesterol level at 100 mg/kg, po relative to control; format: functional, Cricetinae
Hamster [10] = experiment: Hypolipidemic effect in Bio F1B hamster fed with high fat and cholesterol diet assessed as LDL-cholesterol level at 10 mg/kg, po relative to control; format: functional, Cricetinae
Hamster [11] = experiment: Effect in lipid profiles in Bio F1B hamster fed with high fat and cholesterol diet assessed as triglyceride level at 10 mg/kg, po relative to control; format: organism-based; details: cricetinae, in vivo
Hamster [12] = experiment: Hypolipidemic effect in Bio F1B hamster fed with high fat and cholesterol diet assessed as lipid-accumulation area in aortic arch at 30 mg/kg, po relative to control; format: functional, Cricetinae

In the case of `CCCc1cc(C(O)(C(F)(F)F)C(F)(F)F)cc(CCC)c1OCCCCN1C(=O)NC(C)(c2ccc(OC(C)C)cc2)C1=O` (stereo not drawn), the concentration at 0.5 h [1] is reported as 310 nM, the concentration at 2 h [2] is reported as 320 nM and the concentration at 3 h [3] is reported as 290 nM. For the same compound, the Drug metabolism (Syrian golden hamster) was “metabolite_detected”, the “fold change (FC)” value (Hamster [4]) was 1 and the “fold change (FC)” value (Hamster [5]) was 1.2. For the same compound, the “fold change (FC)” value (Hamster [6]) was 1.3, the “fold change (FC)” value (Hamster [7]) was 1.3 and the Activity (Hamster [8]) was 87%. The Activity (Hamster [9]) was 75%, the Activity (Hamster [10]) was 94% and the Activity (Hamster [11]) was 97%. For the same compound, the Activity (Hamster [12]) was 84%.

From ChEMBL document CHEMBL3588803, “Design, synthesis and pharmacology of 1,1-bistrifluoromethylcarbinol derivatives as liver X receptor β-selective agonists” (Bioorg Med Chem Lett, 2015)
